Assay [1] relates to Candida albicans. Briefly: Antifungal activity against Candida albicans at 1 mg/mL. Format: functional, organism-based.
In assay [2] the test system is Rhodotorula glutinis. Briefly: Antifungal activity against Rhodotorula glutinis at 1 mg/mL. Format: functional, organism-based.
Assay [3] deals with HeLa. Briefly: Cytotoxicity against human HeLa cells after 48 hrs by MTT assay. It counts as functional, cell-based. Put shortly: (§1)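 MTT assay. Cells grown in RPMI1640 or DMEM with 10% fetal bovine serum at 37 °C, 5% CO2. Adherent cells allowed to attach 12 h before dosing; suspended cells seeded at dosing, initial density 1 × 10^5 cells/mL. Tested at 1, 10, 50 and 100 μM for 48 h in triplicate, 5-fluorouracil as positive control. Cells solubilized with DMSO, OD read at 595 nm. IC50 taken from mean-OD versus concentration curves.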

The subject of assay [4] is HepG2. Briefly: Cytotoxicity against human HepG2 cells after 48 hrs by MTT assay. Format: functional, cell-based. The settings on record: HepG2, 48 h. A digest of the protocol: as §1
For orientation: Formazan colour is commonly taken as a measure of viable cells.

Assay [5] concerns Bacillus subtilis. The assay can be described thus: Antibacterial activity against Bacillus subtilis at 1 mg/mL. It counts as functional, organism-based.
For assay [6], the system named is Aspergillus niger. The assay can be described thus: Antifungal activity against Aspergillus niger at 1 mg/mL. Format: functional, organism-based.
The test system of assay [7] is Staphylococcus aureus. Briefly: Antibacterial activity against Staphylococcus aureus at 1 mg/mL. It counts as functional, organism-based.
In assay [8] the test system is Staphylococcus aureus. Briefly: Antibacterial activity against methicillin/multi-drug-resistant Staphylococcus aureus assessed as growth inhibition. Format: functional.

Structures are written as SMILES. ≈ marks a conversion by molar mass, not a printed value. Calls of active or inactive are those of the source. The calls are words filed in the database; no cut-off is given here.

As a reminder, the IC50 is the midpoint of a concentration-inhibition curve. A high value points to lower potency. As to `C=C1CC[C@@H]2C3=C(C[C@]4(C)[C@@H](C)CC[C@@]1(C)[C@@H]24)C(=O)C(OCC)=CC3=O`, the outcome in assay [1], in assay [2], in assay [5], in assay [6] and in assay [7] was inactive. Moreover, the IC50 was determined as 7.1 µM in assay [3] and 9.4 µM in assay [4].

As to `CC1=CCC[C@H]2[C@]3(C)CC4=CC(=O)C=C[C@@]4(O)[C@]3(C)CC[C@]12C`, the result in assay [1], in assay [2], in assay [5], in assay [6] and in assay [7] was inactive.

For `CC1=CC[C@H]2[C@H]3[C@](C)(CC4=CC(=O)C=C[C@@]42O)[C@@H](C)CC[C@]13C`, the result in assay [1], in assay [2], in assay [5], in assay [6] and in assay [7] was inactive.

For the molecule `O=c1[nH]cc(F)c(=O)[nH]1` [FLUOROURACIL], the IC50 is 2.3 µM in assay [3] and 7.6 µM in assay [4].

For orientation: MIC50 means an inhibitory concentration at the 50% level, which refers to growth in some studies and to a panel of isolates in others. On to `C=C1[C@H]2C[C@]3(C)C(C)=CCC[C@H]3[C@]1(C)CC1=C2C(=O)C=C(OCC)C1=O`, for which the MIC50 in assay [8] stood at 0.2 µg/mL (≈ 0.567 µM).

The values are drawn from ChEMBL document CHEMBL3108717, “Dysideanones A-C, unusual sesquiterpene quinones from the South China Sea sponge Dysidea avara” (J Nat Prod, 2014).
